ARFGAP1 inhibitor = inhibitors of rat ARFGAP1 GAP activity, primary screen, biochemical, fluorescence polarization, GDP tracer. 0.26% of 360,000 active. inhibition, % at 16.5 µM. Arfgap1-stimulated ARF1 GTP hydrolysis, GDP FP detection. AID 651572, 2012;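 active means inhibition above a per-plate limit, mean inhibition of low control wells plus 3 SD, cut at about 25% in these data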;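 further: 0% = DMSO wells with enzyme and 100% = wells lacking Arfgap1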
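Material: truncated rat Arfgap1 GAP domain; Incubation: compound-enzyme preincubation 20 min, reaction 120 min, detection 60 min, 25 °C; Read-out: percent inhibition of Arfgap1-stimulated GTP hydrolysis; Technique: FP, GDP Alexa 633 tracer displaced from anti-GDP antibody, 620/688 nm; Controls: No-Arfgap1 wells (100%) versus DMSO full-reaction wells (0%); Replication: single well per compound.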
ASAP1 inh = inhibitors of human ASAP1 ArfGAP activity, primary screen, biochemical, fluorescence polarization; inhibition, % at 16.5 µM; ASAP1-stimulated ARF1 GTP hydrolysis, GDP FP detection; AID 624377, 2012; 0.19% of 360,000 active; in the data active means inhibition above about 25%;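 further: 0% = vehicle with enzyme and substrate and 100% = no enzyme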
Target sequence (Q9ULH1 325-724 limits assumed): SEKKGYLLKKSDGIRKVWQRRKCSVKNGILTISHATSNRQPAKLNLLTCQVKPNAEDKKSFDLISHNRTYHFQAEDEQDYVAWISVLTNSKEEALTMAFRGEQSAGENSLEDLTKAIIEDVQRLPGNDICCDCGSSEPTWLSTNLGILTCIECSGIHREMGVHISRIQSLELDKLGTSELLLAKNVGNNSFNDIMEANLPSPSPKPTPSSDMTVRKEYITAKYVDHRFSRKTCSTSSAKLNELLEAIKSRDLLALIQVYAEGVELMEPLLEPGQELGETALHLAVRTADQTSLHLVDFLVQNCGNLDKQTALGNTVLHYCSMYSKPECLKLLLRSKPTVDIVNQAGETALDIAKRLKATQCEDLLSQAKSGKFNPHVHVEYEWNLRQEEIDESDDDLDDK
PAFAH2 FP inh = PAFAH2 enzyme inhibitors, primary screen, biochemical, fluorescence polarization, human | Platelet-activating factor acetylhydrolase 2, cytoplasmic (Homo sapiens), Q99487 | recombinant PAFAH2, FP-rhodamine activity probe | inhibition, % at 3.39 µM | 0.99% of 340,000 active | AID 492956, 2010;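 active means inhibition above the mean over all tested compounds plus 3 SD, cut at about 30% in these data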;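 further: inhibitors block probe labeling of enzyme so polarization drops; 0% = enzyme with DMSO and 100% = wells lacking PAFAH2 protein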
PAFAH1B2 FP inh = PAFAH1B2 enzyme inhibitors, primary screen, biochemical, fluorescence polarization, human | Platelet-activating factor acetylhydrolase IB subunit alpha2 (Homo sapiens), P68402 | recombinant PAFAH1B2, FP-rhodamine activity probe | inhibition, % at 3.39 µM | 1.2% of 340,000 active | AID 492953, 2010;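 active means inhibition above the mean of all tested compounds plus 3 SD, cut at about 24% in these data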;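 further: 0% = enzyme with DMSO and 100% = wells lacking PAFAH1B2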
Target sequence (P68402 whole entry, looked up): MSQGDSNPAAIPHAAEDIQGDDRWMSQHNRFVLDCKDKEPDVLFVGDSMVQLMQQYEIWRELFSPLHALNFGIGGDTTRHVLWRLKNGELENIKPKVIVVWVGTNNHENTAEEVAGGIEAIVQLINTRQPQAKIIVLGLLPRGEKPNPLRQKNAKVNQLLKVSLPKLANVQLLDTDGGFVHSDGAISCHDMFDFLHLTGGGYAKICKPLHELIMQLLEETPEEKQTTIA
PAFAH1B3 inh = PAFAH1B3 enzyme inhibitors, primary screen, biochemical, fluorescence polarization, human. 0.28% of 340,000 active. recombinant PAFAH1B3, FP-rhodamine probe. inhibition, % at 3.39 µM;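 active means inhibition above the screen-wide average of all tested compounds plus 3 SD, cut at about 25% in these data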;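 further: 0% = enzyme with DMSO only and 100% = wells lacking PAFAH1B3 protein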
pPAFAH inh = pPAFAH enzyme inhibitors, primary screen, biochemical, fluorescence polarization, human; recombinant pPAFAH, FP-rhodamine probe fluorescence polarization; inhibition, % at 3.39 µM; 1.5% of 330,000 active;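 active means inhibition above the mean inhibition across the screen plus 3 SD, cut at about 25% in these data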;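 further: inhibitors block binding of the rhodamine activity-based probe so polarization drops; 0% = enzyme with DMSO and 100% = wells lacking pPAFAH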
An asterisk follows results filed as active; / = no result shown. Rows were chosen to be rich in hits. Some 2.8% of all compounds tested hit in one or more screens of this group.

SMILES	ARFGAP1 inhibitor	ASAP1 inh	PAFAH2 FP inh	PAFAH1B2 FP inh	PAFAH1B3 inh	pPAFAH inh
O=c1ccn([C@@H]2O[C@H](CNCc3c(OCc4ccccc4F)ccc4ccccc34)[C@@H](O)[C@H]2O)c(=O)[nH]1	4.4	0.8	/	/	/	/
CN(C(=O)c1ccccc1C(=O)OCC(=O)Nc1ccc(S(N)(=O)=O)cc1)c1ccccc1	-10.3	1.7	-5.1	3.4	7.6	4.0
CN(C(=O)c1nn(C)c2c1CSc1ccccc1-2)c1ccc(F)cc1	-10.3	-3.0	7.6	5.8	0.1	0.2
CC1=CC(=O)C=C/C1=C(/c1ccc(O)cc1C)c1ccccc1S(=O)(=O)O	5.7	-2.5	-0.9	26.3*	2.4	16.6
O=C1/C(=C\c2ccco2)SC(=S)N1C1CCS(=O)(=O)C1 (stereo unspecified)	1.6	-0.1	/	/	/	22.7
Cc1ccc(S(=O)(=O)NC(=O)NC2=NC(C)(C)N(c3ccc(Cl)c(Cl)c3)C(N)=N2)cc1	3.0	0.3	/	/	/	/
Cc1cc(S(=O)(=O)Nc2nc(CN3CCOCC3)nc3sc4c(c23)CCCC4)ccc1F	-8.6	2.5	6.5	7.5	7.9	10.6
COc1ccc2sc(-c3ccc(N(C)C)cc3)c(C#CCCO)c2c1	7.1	19.9	5.2	4.9	13.2	25.9*
CC1(C(=O)NS(=O)(=O)c2ccc(Cl)s2)CCN1C(=O)Cc1ccc(Cl)cc1Cl (stereo unspecified)	-10.0	1.8	/	/	/	/
C=CCOC(=O)C(=O)/C=C/c1ccc2c(c1)Cc1ccccc1-2	6.0	12.5	-4.5	-0.4	-0.2	27.5*
CCOC(=O)NC(CC(=O)O)c1ccc(OCC)cc1 (stereo unspecified)	-2.1	2.0	2.1	-0.8	8.0	3.0
CCOc1ccccc1CN1C(=O)NC2(CCCCCC2)C1=O	12.5	1.4	6.6	3.5	2.8	0.2
COC(=O)c1ccccc1COc1cccn2c(N(C)CC3CC3)c(C)nc12	-16.7	-0.4	/	/	/	/
COc1ccc(/C(C)=N/Nc2cccc(C(=O)O)c2)cc1OC	-2.0	6.8	2.6	3.2	-7.6	4.7
Cc1c(Cl)cccc1NC(=S)NC1CCCC1	9.0	3.6	6.7	4.1	4.6	-1.4
CC(Sc1ccc(Cl)cc1)C(=O)Nc1ccc(S(=O)(=O)N2CCOCC2)cc1 (stereo unspecified)	-11.8	14.9	2.7	30.7*	12.9	8.9
Cc1cc(C(=O)COC(=O)c2ccc[nH]c2=O)c(C)n1-c1ccccc1F	-8.6	6.1	2.4	8.2	9.3	-7.3
O=C1CC(c2ccccc2)=NN1c1nc(-c2ccccc2)cs1	8.8	0.5	65.6*	7.7	18.1	27.5*
O=C(COC(=O)/C=C/c1ccccc1)NC1CCS(=O)(=O)C1 (stereo unspecified)	7.7	-4.4	6.2	-3.6	11.1	2.1
CC(C)CSc1nc2c(=O)[nH][nH]c(=O)c2n1Cc1ccccc1	-8.7	-15.0	1.3	18.6	8.9	29.6*
O=C(Nc1nnc(CCc2ccccc2)s1)c1ccc(F)cc1	3.7	9.9	1.1	4.3	-2.6	-1.7
O=S(=O)(Nc1ccc(Cl)cc1)c1ccc2c(c1)CCO2	-1.8	-2.2	0.2	19.7	-5.1	31.6*
Clc1cccc(Cl)c1COc1ccncc1	4.9	-0.8	-5.1	1.4	5.9	1.3
Cc1occc1C(=O)O/N=C(\N)c1ccc(Cl)cc1	2.2	1.6	1.7	34.4*	0.6	0.3
Cc1oc2c(cc(NS(=O)(=O)c3ccc(C(C)C)cc3)c3ccccc32)c1C(=O)O	-2.3	0.0	1.8	15.1	8.2	31.7*
SMILES	ARFGAP1 inhibitor	ASAP1 inh	PAFAH2 FP inh	PAFAH1B2 FP inh	PAFAH1B3 inh	pPAFAH inh
Cc1cc(C(C)(C)C)cc(S(=O)(=O)Nc2ccc(O)c(C(=O)O)c2)c1C	-12.7	-8.6	-4.4	46.9*	-2.6	4.4
COc1ccc(C(=O)N2CCC(C(=O)O)CC2)c2ccccc12	-4.1	10.1	-2.4	0.6	7.7	4.7
CC(C)Cc1csc(NC(=O)c2ccc(Cl)cc2)c1C(=O)O	-0.1	-18.5	42.4*	4.7	5.2	11.1
Cc1ccc(NC(=O)CN2C(=O)CSc3ccc(S(=O)(=O)N4CCCCC4)cc32)cc1	-6.6	-3.3	11.9	-2.6	-5.6	10.7
O=C(Nc1ccc([N+](=O)[O-])cc1)c1cccc([N+](=O)[O-])c1	-1.6	-0.6	/	/	/	/
CC(=O)Cc1nsc(NC(=O)c2ccc(COc3ccccc3)o2)n1	-9.6	0.7	-9.0	1.8	-3.7	26.8*
Cc1ccc(S(=O)(=O)Oc2ccccc2)cc1	11.7	-12.9	-5.1	11.8	4.8	/
CC1=NN(c2ccccc2)C(=O)/C1=C\C=C\c1ccccc1	-6.7	-5.4	/	/	/	7.0
COC(=O)c1ccc(CNC(=O)/C=C/[C@H]2O[C@@H](n3cc(C)c(=O)[nH]c3=O)C[C@@H]2O)cc1	9.7	4.4	/	/	/	/
Cc1ccc(N2CCN(S(=O)(=O)c3c(C)nc4scc(C)n4c3=O)CC2)c(C)c1	-17.9	4.9	-2.7	-0.8	4.3	8.4
Cc1cccc(NS(=O)(=O)c2ccc3c(c2)CCC(=O)N3)c1	-17.5	2.9	-1.3	4.5	-2.6	27.9*
COc1ccc(CNC(=O)CN2C(=O)NC(C)(c3cccc4ccccc34)C2=O)cc1OC (stereo unspecified)	4.0	4.6	-1.2	4.5	6.3	7.8
COc1ccc(-c2cc(-c3cccs3)c(C#N)c(SCC(=O)NCc3ccccc3OC)n2)cc1	-2.1	-1.5	-3.7	-1.9	-4.8	4.0
COc1ccc(NS(=O)(=O)c2cccc(C(=O)N3CCCCCCC3)c2)cc1	1.5	3.5	5.2	8.0	9.1	33.9*
Cc1ccccc1NS(=O)(=O)c1ccc(NC(=O)CSCc2ccc(Br)cc2)cc1	8.0	3.1	-41.1	-15.7	-37.0	25.8*
Cc1ccc(SCCNC(=O)c2ccccc2F)cc1	0.2	-3.6	-5.5	25.4*	0.1	4.8
O=C1CCCCC1CCc1ccncc1 (stereo unspecified)	3.2	-4.4	-3.9	2.8	3.5	/
Cc1cc(C)c(NC(=O)COC(=O)C2=COCCO2)c(C)c1	-5.2	-3.9	/	/	/	/

Screening data as filed in PubChem.
